Shown are actives, neighbours in structure and some others; about 2.8% of the full set was active somewhere.
TNAP inh hi DEA: inhibitors of human TNAP at high phosphate acceptor concentration | inhibition, % at 20 µM | P05186 | purified TNAP, CDP-star luminescence, 1 M DEA | AID 1135 | 200,000 tested, 0.03% active;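 active means over 50% inhibition of tissue-nonspecific alkaline phosphatase at 20 µM in the single-dose screen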;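 further: plate controls were DMSO wells for no effect and EDTA-quenched wells as full inhibition for full effect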
Target sequence (P05186 whole entry, looked up): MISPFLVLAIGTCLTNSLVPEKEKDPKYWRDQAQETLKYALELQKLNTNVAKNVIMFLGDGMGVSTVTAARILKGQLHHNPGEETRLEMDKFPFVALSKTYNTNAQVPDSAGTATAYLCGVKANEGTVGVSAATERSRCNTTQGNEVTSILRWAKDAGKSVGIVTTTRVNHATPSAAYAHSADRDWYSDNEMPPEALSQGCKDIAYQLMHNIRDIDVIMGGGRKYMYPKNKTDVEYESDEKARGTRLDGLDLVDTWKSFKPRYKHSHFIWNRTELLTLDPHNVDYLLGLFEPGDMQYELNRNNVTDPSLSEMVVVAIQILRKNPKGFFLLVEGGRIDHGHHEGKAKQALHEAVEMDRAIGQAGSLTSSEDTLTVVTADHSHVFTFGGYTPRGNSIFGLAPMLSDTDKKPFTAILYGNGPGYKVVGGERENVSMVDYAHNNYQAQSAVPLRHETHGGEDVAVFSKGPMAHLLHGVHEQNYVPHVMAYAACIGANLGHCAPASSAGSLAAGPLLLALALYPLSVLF
TNAP act hiacc: activators of human TNAP at high phosphate acceptor concentration | P05186 | activation factor at 20 µM | purified TNAP, CDP-star luminescence, 1 M DEA, 30 min; hits give high values; 0 = EDTA background, 1 = DMSO-only activity | 200,000 tested, under 10 active;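 active means activation factor at least 2 at 20 µM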
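Control set: EDTA negative control, DMSO positive control / Assay system: human TNAP / Quantity: TNAP 1/800 final / Evaluation: TNAP activation factor scaled between EDTA and DMSO control wells / Measured by: luminescent substrate turnover signal / Compound dosing: one dose, 20 µM / Times: 30 min enzyme reaction at room temperature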
TNAP inh no acc: inhibitors of human TNAP without phosphate acceptor; 200,000 tested, 0.26% active; purified TNAP, CDP-star luminescence, 30 min; inhibition, % at 20 µM; P05186;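 active means tissue-nonspecific alkaline phosphatase inhibition above about 50% at 20 µM in the single-dose screen, limit read from the data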;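 further: 0% = DMSO negative control and 100% = EDTA positive control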
RAM network inh: inhibitors of the yeast RAM network; inhibition, % at 50 µM; 190,000 tested, 1.8% active; S. cerevisiae dse1pr::URA3 reporter, 5-FOA growth OD615, 2 d; analog-sensitive cbk1-as2 kinase mutant strain; AID 868;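 active means inhibition above a set limit, 3 SD over mean compound inhibition, cut at about 8.4% in these data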;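 further: 0% = DMSO-only wells with no growth and 100% = 10 µM 1-NA-PP1 full growth; inhibition rescues growth on 5-FOA so higher OD means more RAM inhibition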
BB579 growth dn: chemicals that inhibit yeast BB579 growth in restrictive medium (lifespan-shortening candidates). S. cerevisiae BB579 growth, OD615, 48 h. inhibition, % at 10 µM. 140,000 tested, 0.51% active. AID 804;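 active means inhibition above a set limit, 3 SD over the mean compound inhibition, cut at about 44% in these data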
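Assay system: S. cerevisiae DeaD strain BB579 yeast. Medium: CSMM-D restrictive synthetic medium containing dextrose (glucose). Times: 4 h cell preincubation, 48 h compound exposure, 30 °C humidified. Signal: OD615 turbidity measurement. Benchmarks: positive control amphotericin B 10 µg/mL.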
Yeast life ext: yeast lifespan extension; 130,000 tested, 0.68% active; inhibition of the nicotinamide effect, % at 10 µM; S. cerevisiae growth with nicotinamide, OD615; deaD strain in restrictive glucose medium;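 active means inhibition above a set limit, placed 3 SD over the median of all compounds, cut at about 26% in these data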;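 further: 0% = nicotinamide-treated wells and 100% = cells grown without nicotinamide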
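Assay system: engineered S. cerevisiae DeaD replicative-lifespan strain, galactose-grown log-phase cells; medium: restrictive CSMM-D dextrose medium; also added: nicotinamide, 1.5 mM, co-present with compound; schedule: 48 h compound exposure at 30 °C, humidified; detection: absorbance at 615 nm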
* marks the source's active call; other numbers are inactive results.

O=C(Nc1cccc(C(=O)O)c1)/C(=C\c1ccccc1)NC(=O)c1cccc2ccccc12 was read as TNAP inh hi DEA 1, TNAP act hiacc 1, TNAP inh no acc -2 and RAM network inh 3.
`COCC1CCN(Cc2cn[nH]c2-c2ccc(OC)cc2F)C1` (stereo unspecified) gave TNAP inh hi DEA -3, TNAP act hiacc 1, TNAP inh no acc 74* and RAM network inh -1.
Screening C=CCn1c(SCC(=O)N2CCCCC2)nc(O)cc1=O returned TNAP inh hi DEA -8, TNAP act hiacc 1.1, TNAP inh no acc -23, RAM network inh -1, BB579 growth dn 5 and Yeast life ext 48*.
`CCOC(=O)c1c(C)n(OCc2ccccc2)c2ccc3nonc3c12` gave TNAP inh hi DEA 1, TNAP act hiacc 1, TNAP inh no acc -9, RAM network inh 10*, BB579 growth dn -42 and Yeast life ext -9.
`CCOc1ccc(/C=C2/C(=N)N3OC(C)=CC3=NC2=O)cc1OC` gave TNAP inh hi DEA -5, TNAP act hiacc 1, TNAP inh no acc -16 and RAM network inh 1.
For O=c1cc(-c2ccccc2)nc(SCc2ccccc2F)[nH]1 the results were TNAP inh hi DEA -4, TNAP act hiacc 1, TNAP inh no acc -7 and RAM network inh 9.3*.
Screening COC(=O)C(=Cc1ccc(OCc2ccc([N+](=O)[O-])cc2)c(OC)c1)C(=O)OC returned TNAP inh hi DEA -5, TNAP act hiacc 1.1, TNAP inh no acc -10, RAM network inh 9.2*, BB579 growth dn -54 and Yeast life ext -7.
Screening CCS(=O)(=O)c1nn2c(N)c(/C=C3/C=CC(=O)C(OC)=C3)c(=O)nc2s1 returned TNAP inh hi DEA 34, TNAP act hiacc 0.7, TNAP inh no acc 29, RAM network inh 1, BB579 growth dn -17 and Yeast life ext -6.
Screening Cc1ccc(-n2nnnc2SCCNS(=O)(=O)c2ccccc2)cc1C returned TNAP inh hi DEA -4, TNAP act hiacc 1, TNAP inh no acc -12, RAM network inh 9.9*, BB579 growth dn -26 and Yeast life ext -9.
`CCOC(=O)C1=C(C)N(CCCCCC(=O)O)C(=O)NC1c1ccccc1Cl` (stereo unspecified) gave TNAP inh hi DEA -3, TNAP act hiacc 1, TNAP inh no acc -12, RAM network inh 4, BB579 growth dn -27 and Yeast life ext 0.
For COc1ccc(Cl)cc1NC(=S)NCCSc1ccc(C)cc1 the results were TNAP inh hi DEA -3, TNAP act hiacc 1, TNAP inh no acc -84, RAM network inh 9.4*, BB579 growth dn 16 and Yeast life ext -6.
Screening O=C(NCCc1ccccn1)c1cc(-c2cccc3ccccc23)nc2ccccc12 returned TNAP inh hi DEA 0, TNAP act hiacc 1, TNAP inh no acc -3, RAM network inh 3, BB579 growth dn -38 and Yeast life ext 28*.
`N#Cc1nc(COc2ccc(F)cc2)oc1N1CCC(Cc2ccccc2)CC1` gave TNAP inh hi DEA -2, TNAP act hiacc 1, TNAP inh no acc -3, RAM network inh 9.9*, BB579 growth dn -10 and Yeast life ext -2.
NC(=O)c1nn(-c2ccc(Cl)cc2Cl)c(=O)cc1O was read as TNAP inh hi DEA -1, TNAP act hiacc 1, TNAP inh no acc -2 and RAM network inh 2.
For c1ccc(-c2ccc(-n3ccnc3)cc2)cc1 the results were TNAP inh hi DEA -4, TNAP act hiacc 1, TNAP inh no acc -20, RAM network inh 3, BB579 growth dn -33 and Yeast life ext -14.
COc1ccc(CN2CCNC(=O)C2CC(=O)N(C)Cc2ccon2)c(OC)c1 (stereo unspecified) was read as TNAP inh hi DEA -1, TNAP act hiacc 1, TNAP inh no acc -1 and RAM network inh 0.
COc1ccc(S(=O)(=O)NCc2ccccc2)cc1 was read as TNAP inh hi DEA -7, TNAP act hiacc 1.1, TNAP inh no acc -12, RAM network inh -1, BB579 growth dn -38 and Yeast life ext -1.
`CN(C)S(=O)(=O)c1cccc(NC(=O)COC(=O)/C=C/c2ccc3c(c2)OCO3)c1` gave TNAP inh hi DEA -2, TNAP act hiacc 1, TNAP inh no acc -7 and RAM network inh 5.
For O=C(CSc1nnc(Nc2ccccc2F)s1)Nc1cccc(S(=O)(=O)N2CCCCC2)c1 the results were TNAP inh hi DEA -6, TNAP act hiacc 1.1, TNAP inh no acc -21, RAM network inh 10*, BB579 growth dn -26 and Yeast life ext 1.
COc1ccc2c(=O)c3c(=O)n(Cc4ccco4)c(-c4ccc(C)cc4)nc3oc2c1 was read as TNAP inh hi DEA -3, TNAP act hiacc 1, TNAP inh no acc -8, RAM network inh 7, BB579 growth dn -38 and Yeast life ext 47*.
For Cc1cc(O)c(-c2cc(C(=O)Nc3ccc(S(=O)(=O)N4CCOCC4)cc3)[nH]n2)cc1C the results were TNAP inh hi DEA 0, TNAP act hiacc 1, TNAP inh no acc -30, RAM network inh 2, BB579 growth dn -98 and Yeast life ext 3.
`CNC(=O)c1ccc(-c2sc3nc(N4CCOCC4)c4c(c3c2N)CCCC4)o1` gave TNAP inh hi DEA -9, TNAP act hiacc 1.1, TNAP inh no acc -20, RAM network inh 9.3*, BB579 growth dn -8 and Yeast life ext -23.
Screening COc1ccc(/C=C2\SC(=NCc3ccccc3)N(Cc3ccccc3)C2=O)cc1OC returned TNAP inh hi DEA -1, TNAP act hiacc 1, TNAP inh no acc -6, RAM network inh 9.4*, BB579 growth dn -13 and Yeast life ext 26.
For O=C(NC(=S)N1CCc2ccccc21)c1ccc(Br)o1 the results were TNAP inh hi DEA -3, TNAP act hiacc 1, TNAP inh no acc -10 and RAM network inh -1.
`COc1ccc(-c2cc(C(F)(F)F)nc(S(C)(=O)=O)n2)cc1` gave TNAP inh hi DEA -6, TNAP act hiacc 1.1, TNAP inh no acc -17, RAM network inh -1, BB579 growth dn -35 and Yeast life ext 85*.
`CCCCNS(=O)(=O)c1ccc2nc(SCC(=O)Nc3ccccc3Cl)[nH]c2c1` gave TNAP inh hi DEA 1, TNAP act hiacc 1, TNAP inh no acc -12, RAM network inh 9.4*, BB579 growth dn -27 and Yeast life ext -5.
For CCOc1ccc(/C=N/OCC(=O)NC(c2ccccc2)c2ccccc2)cc1 the results were TNAP inh hi DEA -8, TNAP act hiacc 1.1, TNAP inh no acc -14, RAM network inh 10*, BB579 growth dn -31 and Yeast life ext 7.
For CC1(C)Oc2ccc(C(=O)NC3CCCC3)cc2N(CC(=O)NC2CCCCC2)C1=O the results were TNAP inh hi DEA 5, TNAP act hiacc 1, TNAP inh no acc -12, RAM network inh 0, BB579 growth dn -40 and Yeast life ext -15.
